Measured values taken from ChEMBL document CHEMBL1137752, “Hydroxychalcones induce apoptosis in B16-F10 melanoma cells via GSH and ATP depletion” (Eur J Med Chem, 2009).
Calls of active or inactive are those of the source. The rule behind the calls is not given here.

Tests used:
B16-F10 [1] = assay: Cytotoxicity against mouse B16F10 cells at 100 uM after 24 hrs by MTT assay relative to control; type: functional
Outline: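 Single-concentration screen in which B16-F10 cells (1 × 10⁵) were exposed to 100 µM compound for 24 h. Viability was read by MTT, with control optical density set as 100%. Three experiments in triplicate, mean ± S.E.M.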

B16-F10 [2] = assay: Induction of apoptosis in mouse B16F10 cells assessed as DNA fragmentation at IC50 after 24 hrs by gel electrophoresis; type: functional, cell-based
Outline: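 DNA ladder assay: 5 × 10⁵ B16-F10 cells were treated for 24 h with each compound at its cell-viability IC50 (DMSO 0.1% final). DNA was ethanol-precipitated, RNase A-treated at 37 °C for 1 h, run on 1.5% agarose and stained with ethidium bromide.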

B16-F10 [3] = assay: Cytotoxicity against mouse B16F10 cells after 72 hrs by MTT assay; type: functional, cell-based; conditions: B16-F10, 72 h
Outline: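 MTT viability assay on B16-F10 cells seeded at 1 × 10⁴ cells/well. Compounds were dissolved in DMSO (0.1% final) and tested over 0–40 µM for 72 h at 37 °C in triplicate. MTT was added for 3 h and formazan dissolved in acidified isopropanol (HCl 0.04 M). Absorbance read at 540 nm. IC50 taken from concentration–response curves against untreated control.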

B16-F10 [4] = assay: Induction of apoptosis in mouse B16F10 cells assessed as decrease in ATP level after 24 hrs by bioluminescent assay; type: functional, cell-based
Outline: (§1)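 Intracellular ATP was measured by luciferin–luciferase bioluminescence. About 3 × 10⁵ B16-F10 cells were exposed to 0–100 µM compound for 24 h, pelleted, and extracted with 1.25% trichloroacetic acid on ice for 30 min. Extracts were neutralized with Tris-acetate 1 M pH 7.5 and diluted 4-fold before reading. Three experiments in triplicate.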

B16-F10 [5] = assay: Induction of apoptosis in mouse B16F10 cells assessed as decrease in total glutathione level up to 100 uM after 24 hrs by glutathione reductase method; type: functional, cell-based
Outline: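 About 3 × 10⁵ B16-F10 cells were treated with 0–100 µM compound for 24 h. A mitochondria-enriched fraction was prepared by centrifugation after homogenization in Tris-sucrose buffer and sonication. Total glutathione (GSH + GSSG) was assayed by the glutathione reductase/DTNB/NADPH method in phosphate buffer 100 mM pH 7.4. Absorbance at 412 nm was read every minute for 5 min against a GSH standard curve.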

B16-F10 [6] = assay: Induction of necrosis in mouse B16F10 cells assessed as alteration in ATP level up to 100 uM after 24 hrs by bioluminescent assay; type: functional, cell-based; outline: as §1

## COc1cc(O)c(C(=O)/C=C/c2cccc(Cl)c2)c(OC)c1
B16-F10 [1]
  Activity: inactive

## COc1cc(OC)c(C(=O)/C=C/c2ccc([N+](=O)[O-])cc2)c(O)c1Br
B16-F10 [1]
  Activity: inactive

## COc1cc(O)c(C(=O)/C=C/c2cccc([N+](=O)[O-])c2)c(OC)c1
B16-F10 [1]
  Activity: inactive

## O=C(/C=C/c1cccc2ccccc12)c1ccccc1O
B16-F10 [2]
  Activity: Active
B16-F10 [3]
  IC50: 17 µM
B16-F10 [1]
  Activity: 75.2%
B16-F10 [4]
  Activity: Dose-dependent effect
B16-F10 [5]
  Activity: Active

## COc1cc(O)c(C(=O)/C=C/c2cccc3ccccc23)c(OC)c1
B16-F10 [1]
  Activity: inactive

## COc1cc(OC)c(C(=O)/C=C/c2ccccc2Cl)c(O)c1Br
B16-F10 [1]
  Activity: inactive

## O=C(/C=C/c1ccc2ccccc2c1)c1ccccc1O
B16-F10 [1]
  Activity: inactive

## O=C(/C=C/c1cccc2ccccc12)c1cccc(O)c1
B16-F10 [2]
  Activity: Active
B16-F10 [3]
  IC50: 12 µM
B16-F10 [1]
  Activity: 97.7%
B16-F10 [4]
  Activity: Dose-dependent effect
B16-F10 [5]
  Activity: Active

## CCCCOc1ccc(/C=C/C(=O)c2c(OC)cc(OC)c(Br)c2O)cc1
B16-F10 [1]
  Activity: inactive

## COc1cc(OC)c(C(=O)/C=C/c2c(OC)cccc2OC)c(O)c1Br
B16-F10 [1]
  Activity: inactive

## COc1ccc(/C=C/C(=O)c2c(OC)cc(OC)c(Br)c2O)cc1
B16-F10 [1]
  Activity: inactive

## COc1cc(C(=O)/C=C/c2ccc3ccccc3c2)ccc1O
B16-F10 [1]
  Activity: inactive

## COc1cc(OC)c(C(=O)/C=C/c2ccccc2C(=O)O)c(O)c1Br
B16-F10 [2]
  Activity: inactive
B16-F10 [3]
  IC50: 30 µM
B16-F10 [1]
  Activity: 50%
B16-F10 [6]
  Activity: inactive
